Shown are actives, neighbours in structure and some others; about 4.5% of the full set was active somewhere.
OX1R antag-1 = OX1R (HCRTR1) antagonists, primary screen, fluorescence, CHO/OX1R cells, Fluo-8 calcium, orexin A; AID 434989, 2010; Orexin/Hypocretin receptor type 1 (Homo sapiens), O43613; Fluo-8 calcium fluorescence; inhibition, % at 5 µM; 330,000 tested, 0.43% active;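 active = inhibition above its plate's threshold, mean inhibition of all tested compounds on the plate plus 3 SD, cut at about 37% in these data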;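 also: 0% = orexin A challenge wells and 100% = SB-334867-A antagonist wells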
GPR7 antag = GPR7 receptor antagonists, primary screen, cell-based, fluorescence, single concentration | AID 1861, 2009 | GPR7-expressing cells, fluorescence antagonist assay | Neuropeptides B/W receptor type 1 (Homo sapiens), P48145 | 290,000 tested, 1.1% active | inhibition, % at 4.4 µM; in the data active = inhibition above about 16%, passing the limit was not always enough;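 also: cells stimulated with the agonist NPW; 0% = agonist with vehicle and 100% = vehicle without agonist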
Target sequence (P48145 whole entry, looked up): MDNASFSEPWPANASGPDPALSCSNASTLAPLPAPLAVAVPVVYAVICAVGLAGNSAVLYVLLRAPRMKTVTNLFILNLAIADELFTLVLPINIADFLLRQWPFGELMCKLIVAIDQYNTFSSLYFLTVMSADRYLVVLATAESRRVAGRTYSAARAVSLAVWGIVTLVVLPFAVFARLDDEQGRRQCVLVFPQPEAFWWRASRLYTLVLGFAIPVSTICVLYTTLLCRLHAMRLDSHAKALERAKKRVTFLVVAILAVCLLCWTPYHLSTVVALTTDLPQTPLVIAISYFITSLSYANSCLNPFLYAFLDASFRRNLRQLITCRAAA
OX1R antag-2 = antagonists of human orexin 1 receptor (OX1R); inhibition, % at 6.6 µM; OX1R-expressing cells, FRET antagonist read-out; AID 485270, 2010; 330,000 tested, 1.8% active; Orexin/Hypocretin receptor type 1 (Homo sapiens), O43613; in the data active = inhibition mostly above about 38%, no sharp cut-off; inactive = mostly below about 40%;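 also: 0% = agonist challenge alone and 100% = reference antagonist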
TAAR1 antagonist = human TAAR1 antagonists, primary screen, Fluo-8 calcium fluorescence, CHO RD-HGA16 cells. Trace amine-associated receptor 1 (Homo sapiens), Q96RJ0. antagonist. inhibition, % at 3 µM. 360,000 tested, 1.5% active;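 active = inhibition above a per-plate cutoff, the mean inhibition of test compounds on that plate plus 3 SD, cut at about 49% in these data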;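 also: 0% = DMSO plus EC80 beta-PEA response and 100% = DMSO alone without agonist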
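Material: RD-HGA16 CHO cells with stable hTAAR1 and Gα16; Dosing: single nominal final test compound concentration of 3 µM; Schedule: seeding 17-24 h prior, 75-min 37 °C, 30-min RT dye loading; Detection: kinetic Fluo-8 calcium fluorescence measurement; Measure: % inhibition from peak post-agonist over basal fluorescence ratio; Benchmarks: vehicle and agonist controls.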
TAAR1 agonist = human TAAR1 agonists, primary screen, Fluo-8 calcium fluorescence, CHO RD-HGA16 cells. activation, % at 3 µM. 360,000 tested, 0.99% active. vehicle wells 0%, saturating PEA agonist 100%. Trace amine-associated receptor 1 (Homo sapiens), Q96RJ0;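 active = activation above the mean activation of all test compounds in the run plus 3 SD, cut at about 38% in these data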
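Benchmarks: low control DMSO, high control PEA (EC100); System: CHO RD-HGA16 cells carrying human TAAR1 plus Gα16; Detection: Fluo-8 fluorescence, 5 s baseline then 140 s kinetic read; Schedule: 17-24 h plating, Fluo-8 75 min 37 °C, 30 min RT; Read-out basis: % activation from peak over basal fluorescence ratio, DMSO-to-PEA scaled.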
CHO parental Ca = ATP-evoked calcium signal inhibitors, parental CHO, primary screen, counter-screen for OX1R antagonist project, cell-based, fluorescence, Fluo-8 calcium dye | parental CHO-K1, ATP-induced calcium, Fluo-8 fluorescence | inhibition, % at 5.6 µM | 330,000 tested, 0.63% active | AID 463079, 2010;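 active = inhibition above that plate's mean sample inhibition plus 3 SD, cut at about 26% in these data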;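 also: 0% = ATP-challenged DMSO wells and 100% = DMSO wells without ATP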
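Test system: untransfected parental CHO cell line; also added: ATP stimulus; dosing: 5.6 µM, single dose; signal: calcium-sensitive Fluo-8 fluorescence; measure: percent inhibition of ATP-evoked calcium rise, normalized to controls; benchmarks: low control ATP plus DMSO, high control DMSO only; replication: one well per compound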
* = called active by the depositor; . = no result given.

SMILES	OX1R antag-1	GPR7 antag	OX1R antag-2	TAAR1 antagonist	TAAR1 agonist	CHO parental Ca
Cc1ccc(NC(=O)Nc2ccc3c(c2)N(C)C(=O)CS3)nc1	-19	15	1	49*	24	1
O=C(c1ccc2c(c1)C(=O)N(Cc1ccco1)C2=O)N1CCOCC1	-11	-1	18	-7	10	-10
CC(=O)c1ccc(N=Nc2c(C)[nH][nH]c2=O)cc1	-11	.	43	-5	4	-29
OC(CNc1nc(-c2cccnc2)nc2ccccc12)c1ccccc1 (centres undefined)	-19	-13	35	49*	13	-12
COc1cc(NC(=O)NCCN2CCN(c3ccc(Cl)cc3)CC2)ccc1C	17	15	1	36	48*	14
CC(C)(C)[C@H]1COC(=O)[C@@H](Cc2ccc(F)cc2)CC/C=C/C[C@@H](CC(=O)N[C@@H](CO)Cc2ccccc2)C(=O)N1	13	.	20	52*	19	-27
CCc1nc2ccc(C(=O)Nc3cc(-c4ccccc4)ccc3OC)cn2c1N(C)Cc1nccs1	.	.	.	54*	6	.
CN(C(=O)c1ccc(NC(=O)Cc2cccc([N+](=O)[O-])c2)cc1)C1CC1	3	.	16	-5	3	-1
C/C(CC(=O)Nc1ccc([N+](=O)[O-])cc1)=N\NC(=O)c1ccccc1[N+](=O)[O-]	32	8	2	-24	1	32*
CC1(C(=O)NS(=O)(=O)c2ccc(Cl)s2)CCN1C(=O)c1ccc(C2CCCCC2)cc1 (centres undefined)	.	.	.	-10	4	.
Cc1cccc(/C=N/NC(=O)c2cc(C3CC3)nc3ccccc23)n1	-10	0	74*	11	1	0
COc1cc2c(cc1NC(=O)C(C)Sc1ccc(NC(C)=O)cc1)oc1ccccc12 (centres undefined)	16	16	49	50*	9	19
COc1ccc(C(=O)OCC(=O)Nc2c(C)n(C)n(-c3ccccc3)c2=O)cc1	-6	.	2	-20	0	-11
NCCc1nnc(SCc2ccc(F)cc2)o1	-9	2	18	-1	7	-5
C/C=C/c1ccc(OCC(=O)Nc2cc(S(=O)(=O)N3CCOCC3)ccc2N2CCCC2)c(OC)c1	-33	.	7	0	-2	-13
CCOc1ccc2ccccc2c1C(=O)N1CCN(c2ccccc2)CC1	-38	20*	21	-1	11	-16
COc1ccc2sc(-c3ccc(N(C)C)cc3)c(C#CCCO)c2c1	34	.	51*	12	-1	-11
CCOC(=O)c1nn(-c2cccc(OC)c2)c(-c2ccccc2)c1C(=O)c1ccccc1	2	0	55*	56*	0	-15
Cc1ccccc1NC1=C/C(=N\S(=O)(=O)c2cccs2)c2ccccc2C1=O	-29	-7	39	24	10	-19
COc1ccc2cc(-c3cc(C(=O)OCC(=O)Nc4c(C)n(C)n(-c5ccccc5)c4=O)c4ccccc4n3)ccc2c1	.	-4	.	66*	13	.
C=CCN1N=C(c2ccc(NC(=O)c3ccccc3)cc2)CSC1=O	-9	3	9	10	13	47*
COC(=O)C1=C(C)N(Cc2ccccc2C(F)(F)F)C(=NCC2CC2)NC1c1cccc(F)c1 (centres undefined)	.	.	.	-16	13	.
CC(C)CN(C(=O)CSc1nnc(-c2ccco2)o1)c1c(N)n(Cc2ccccc2)c(=O)[nH]c1=O	1	-8	68*	-22	3	-21
COc1ccc(CN2C(=O)c3ccccc3C2c2nnnn2-c2ccc3c(c2)OCCO3)cc1OC (centres undefined)	.	.	.	-13	2	.
CC(CCC(C)C(C)(C)C)[C@@H]1CC[C@H]2C3C[C@H](OS(O)(=S)=S)[C@H]4C[C@H](OS(O)(=S)=S)[C@@H](OS(O)(=S)=S)C[C@]4(C)[C@H]3CC[C@]12C (some centres undefined) (tested in a mixture with another compound)	101*	.	66*	.	.	84*
C[C@H](CO)N1C[C@H](C)[C@H](CN(C)C(=O)OCc2ccccc2)OCc2cnnn2CCCC1=O	.	.	.	9	2	.
